ChEMBL document CHEMBL4651341, “The discovery of a novel series of compounds with single-dose efficacy against juvenile and adult Schistosoma species” (PLoS Negl Trop Dis, 2021)
Converted amounts (≈) assume the structure as drawn.

What was measured:
Schistosoma mansoni [1] = experiment: Concentration required to kill 50% of 42 day old worms 5 days after drug treatment.; format: functional, organism-based; conditions: Puerto Rican, 120 h
How it was run: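 Adult S. mansoni were perfused from CD1 mice 6 weeks post-infection and washed. They were cultured 3 pairs per well in 1 mL DMEM with 2 mM glutamine, penicillin/streptomycin and 10% FCS […] at 37 °C, 5% CO2. Viability of individual worms was scored on day 5 (120 h).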

Schistosoma mansoni [2] = experiment: Concentration required to kill 50% of 21 day old worms 5 days after drug treatment.; format: functional, organism-based; conditions: Puerto Rican, 120 h
How it was run: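 Juvenile S. mansoni (Puerto Rican strain) were perfused from CD1 mice 3 weeks post-infection and washed. They were cultured 6–8 per well in 200 µL DMEM with 2 mM glutamine, penicillin/streptomycin and 10% FCS at 37 °C, 5% CO2. Viability of individual worms was scored on day 5 after dosing (120 h).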

[3] = Concentration required to kill 50% MRC-5 cells as detected by Alamar blue staining; format: toxicity, cell-based, MRC5; conditions: homo sapiens, read-out: TC50 (the source's name)
[4] = Mean AUC inf in Swiss albino male mice at 1 mg/kg per compound (administered iv in a mixture of 5 compounds to 3 mice) assessed by LCMS/MS.; format: ADME, organism-based; conditions: male, Swiss albino, mouse, in vivo
How it was run: (§1)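 Male Swiss albino mice (~30 g), 3 per experiment, mostly dosed as mixtures of 5 compounds iv via the lateral tail vein. Vehicle: 10% DMSO/90% 50 mM Na2HPO4 with 0.5% Tween-80. Blood sampled at 5, 15, 30 min and 1, 2, 4, 8, 24 h. Plasma stored at −20 °C and quantified by LC-MS after acetonitrile precipitation.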

[5] = Mean observed clearance in Swiss albino male mice at 1 mg/kg per compound (administered iv in a mixture of 5 compounds to 3 mice) assessed by LCMS/MS.; format: ADME, organism-based; conditions: male, Swiss albino, mouse, in vivo, read-out: Clearance (converted); how it was run: as §1
[6] = Mean plasma concentration at 24h in Swiss albino male mice at […] per compound (administered orally in a mixture of 5 compounds to 3 mice) assessed by LCMS/MS.; format: ADME, organism-based; conditions: mouse, po
[7] = Mean time to peak plasma concentration in Swiss albino male mice at […] per compound (administered orally in a mixture of 5 compounds to 3 mice) assessed by LCMS/MS.; format: ADME, organism-based; conditions: mouse, po
[8] = Mean volume of distribution at steady state in Swiss albino male mice at 1 mg/kg per compound (administered iv in a mixture of 5 compounds to 3 mice) assessed by LCMS/MS.; format: ADME, organism-based; conditions: mouse, in vivo, read-out: Volume
How it was run: (§2)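 Male Swiss albino mice (~30 g), 3 per experiment, mostly dosed as mixtures of 5 compounds iv via the lateral tail vein. Vehicle: 10% DMSO/90% 50 mM Na2HPO4 with 0.5% Tween-80. Plasma stored at −20 °C and quantified by LC-MS after acetonitrile precipitation.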

[9] = Concentration required to kill 50% HepG2 cells as detected by MTT staining; format: toxicity, cell-based; conditions: homo sapiens, read-out: TC50 (the source's name)
[10] = Percentage of parent compound remaining after incubation for 90 minutes with cyropreserved mouse hepatocytes at a concentration of 1uM compound and […], determined by LCMS; format: ADME, tissue-based, Hepatocyte; conditions: cryopreserved mouse hepatocytes, read-out: Stability
How it was run: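 Compound was incubated at 1 µM final (2 µM working solution mixed 1:1 with hepatocyte suspension) in supplemented KHB pH 7.4. Conditions: 37 °C, 5% CO2, gentle mixing, duplicates. Reaction quenched with ice-cold acetonitrile containing standard; analysed by LC-MS/MS. % remaining = AUC at t / AUC at T0.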

[11] = Mean oral bioavailability in Swiss albino male mice at […] per compound (administered in a mixture of 5 compounds to 3 mice) assessed by LCMS/MS.; further: dose 2.5 mg/kg; format: ADME, organism-based; conditions: male, Swiss albino, mouse, in vivo, read-out: Bioavailability
[12] = Solubility at 25 degC of compound (diluted from DMSO) in PBS at pH 7.4 determined after 24h (1h sonication, 22h shaking, 1h sonication) by LCMS/MS; format: physicochemical
[13] = Mean half-life in Swiss albino male mice at 1 mg/kg per compound (administered iv in a mixture of 5 compounds to 3 mice) assessed by LCMS/MS.; format: ADME, organism-based; conditions: mouse, in vivo; how it was run: as §2
[14] = Mean plasma concentration at 4h in Swiss albino male mice at […] per compound (administered orally in a mixture of 5 compounds to 3 mice) assessed by LCMS/MS.; format: ADME, organism-based; conditions: mouse, po

Structure (SMILES) | EC50 (Schistosoma mansoni [1]) [µM] | EC50 (Schistosoma mansoni [2]) [µM] | CC50 [3] [µM] | AUC(0-inf) [4] [ng·h/mL] | clearance [5] [mL/min/kg] | concentration at 24 h [6] [ng/mL] | Tmax [7] [min] | Vd [8] [L/kg] | CC50 [9] [µM] | remaining at 1.5 h, 1 µM [10] [%] | bioavailability [11] [%] | solubility kinetic at 24 h [12] [µM] | half-life [13] [min] | concentration at 4 h [14] [ng/mL]
COc1ccc(-c2cnc3cnc(-c4ccc(N5CCN(C)CC5)nc4)cn23)cc1 | > 25 | 15 | 20.9 |  |  |  |  |  |  |  |  |  |  | 
CC(C)Oc1cccc(-c2cn3c(-c4cnn(Cc5ccccc5)c4)cnc3cn2)c1 | > 25 | > 25 | 39.4 |  |  |  |  |  |  |  |  |  |  | 
CC1(c2nc3cnc(-c4ccc(F)c(C(F)(F)F)c4)cn3c2-c2c(F)cc(O)cc2F)CC1 | 0.0563 | 0.0796 |  | 528 | 15.9 | 7.01 | 15 | 9.19 | 7.9 | 41.7 | 55.6 | 32.8 (≈ 15.2 µg/mL) | 509 | 76
CCc1nc2cnc(-c3ccc(F)c(C(F)(F)F)c3)cn2c1-c1c(F)cc(O)cc1F | 0.0528 | 0.0514 |  | 464 | 18 | 12.3 | 15 | 8.79 | 8.3 | 36 | 47.7 | 1.5 (≈ 0.656 µg/mL) | 600 | 50.3
Fc1ccc(-c2cn3c(-c4ccc5[nH]ncc5c4F)c(C(F)(F)F)nc3cn2)cc1CC(F)(F)F | 0.0119 | 0.0104 |  | 328 | 25.5 | 0.971 | 30 | 3.28 | 5.3 | 55.8 | 52.5 | 0.0917 (≈ 0.0456 µg/mL) | 165 | 57.2
Fc1ccc(-c2cn3c(-c4ccc5[nH]ncc5c4F)c(C(F)(F)F)nc3cn2)cc1OC(F)(F)F | 0.0169 | 0.0208 |  | 2700 | 3.23 | 165 | 60 | 5.89 | 12.2 | 94.2 | 81 | 0.785 (≈ 0.392 µg/mL) | 1330 | 358
CC(C)Oc1cccc(-c2ccc3nnc(-c4ccc(O)cc4)n3c2)c1 |  | > 25 | > 50 |  |  |  |  |  |  |  |  |  |  | 
Oc1cc(F)c(-c2c(C3CCC3)nc3cnc(-c4ccc(F)c(C(F)(F)F)c4)cn23)c(F)c1 | 0.0586 | 0.0729 |  | 1060 | 7.9 | 21.7 | 20 | 4.74 | 5.7 | 48.2 | 48.6 | 51.6 (≈ 23.9 µg/mL) | 550 | 161
Cc1nc2cnc(-c3ccc(F)c(C(F)(F)F)c3)cn2c1-c1c(F)cc(OP(=O)(O)O)cc1F |  | 0.103 |  | 111 | 75.3 | 0.1 | 15 | 7.18 | 6.8 | 40.8 | 39.3 | 136 (≈ 68.4 µg/mL) | 139 | 15.6
CC(C)c1nc2cnc(-c3ccc(F)c(C(F)(F)F)c3)nc2n1-c1c(F)cc(O)cc1F | 0.0714 | 0.128 |  | 360 | 23.3 | 5.17 | 15 | 7.39 | 4.8 | 12.5 | 45 | 1.26 (≈ 0.57 µg/mL) | 425 | 52.6
CC(C)Oc1cccc(-c2cn3c(-c4ccnc(C(F)(F)F)c4)cnc3cn2)c1 | > 25 | > 25 | > 49.2 |  |  |  |  |  |  |  |  |  |  | 
CC(C)c1cccc(-c2ccc3nnc(-c4cccc(NS(C)(=O)=O)c4)n3c2)c1 |  | 24.6 | > 50 |  |  |  |  |  |  |  |  |  |  | 
CC(C)c1nc2cnc(-c3cccc(S(F)(F)(F)(F)F)c3)cn2c1-c1c(F)cc(O)cc1F | 0.0238 | < 0.012 |  | 231 | 36.2 | 0.1 | 15 | 2.64 | 6.6 | 31.1 | 18.4 | 6.63 (≈ 3.26 µg/mL) | 106 | 16.6
COc1ccc(-c2nnc3ccc(-c4cccc(C(C)C)c4)cn23)cn1 |  | 24.2 | 45.8 |  |  |  |  |  |  |  |  |  |  | 
CCc1nn2cnc(-c3ccc(F)c(C(F)(F)F)c3)cc2c1-c1c(F)cc(O)cc1F | 0.0109 | 0.0323 |  | 144 | 58.5 | 0.01 | 20 | 4.06 | 9.8 | 50.7 | 21.1 | 1.21 (≈ 0.529 µg/mL) | 74.4 | 9.68
CC(C)c1nc2cnc(-c3ccc(F)c(C(F)(F)F)c3)cn2c1-c1c(F)cc(OP(=O)(O)O)cc1F | 0.0272 | 0.025 |  | 54.7 | 153 | 0.1 | 15 | 3.62 | 6.5 | 0.9 | 21.4 | 179 (≈ 95.1 µg/mL) | 25 | 4.01
COc1ccc(-c2nnc3ccc(-c4cccc5c4OCC5)cn23)cc1OC |  | 24.8 | 27.6 |  |  |  |  |  |  |  |  |  |  | 
